PAD4 inh: inhibitors of human PAD4; Q9UM07; recombinant PAD4, RCA probe fluorescence polarization; inhibition, % at 6.36 µM; 330,000 tested, 0.41% active; AID 485272;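 active = percent inhibition above a cutoff equal to the mean of all tested compounds plus 3 SD, cut at about 15% in these data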;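 note: 0% = PAD4 with RCA probe and DMSO and 100% = probe without PAD4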
PRMT1 FP inh: inhibitors of human PRMT1; Q99873; recombinant PRMT1, activity-based probe fluorescence polarization; inhibition, % at 2.79 µM; 370,000 tested, 1.3% active;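 active = inhibition above about 21% made by adding two undisclosed values, limit read from the data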
E coli Lon inh: inhibitors of E. coli Lon protease; P0A9M0; inhibition, % at 7.94 µM; 360,000 tested, 0.42% active; purified E. coli Lon protease, fluorescence polarization; in the data active = inhibition above about 13%, passing the limit was not always enough;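 note: 0% = enzyme with probe and DMSO and 100% = no enzyme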
GSTO1 counter: GSTO1 inhibition, counter-screen for RBBP9 inhibitors. P78417. recombinant GSTO1, activity-based probe fluorescence polarization. inhibition, % at 5.96 µM. 300,000 tested, 1.1% active;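 active = inhibition above the campaign mean inhibition plus 3 SD, cut at about 35% in these data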;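 note: 0% = GSTO1-1 with DMSO and 100% = wells lacking GSTO1-1 enzyme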
Target sequence (P78417 whole entry, looked up): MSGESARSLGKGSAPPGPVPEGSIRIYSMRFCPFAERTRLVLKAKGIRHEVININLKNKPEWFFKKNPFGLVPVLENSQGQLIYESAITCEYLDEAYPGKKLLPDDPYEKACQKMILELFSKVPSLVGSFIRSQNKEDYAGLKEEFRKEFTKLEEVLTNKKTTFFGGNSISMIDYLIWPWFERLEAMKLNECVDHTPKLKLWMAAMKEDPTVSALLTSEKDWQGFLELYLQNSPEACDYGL
TDP2 inh: blocks human TDP2 phosphodiesterase activity; inhibition, % at 12.8 µM; recombinant TDP2, T5PNP hydrolysis, p-nitrophenol absorbance 415 nm; O95551; 370,000 tested, 0.34% active;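 active = inhibition above the mean of all tested compounds plus 3 SD, set per campaign, cut at about 25% in these data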;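 note: 0% = DMSO with enzyme and 100% = buffer with substrate but no TDP2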
Target sequence (O95551 whole entry, looked up): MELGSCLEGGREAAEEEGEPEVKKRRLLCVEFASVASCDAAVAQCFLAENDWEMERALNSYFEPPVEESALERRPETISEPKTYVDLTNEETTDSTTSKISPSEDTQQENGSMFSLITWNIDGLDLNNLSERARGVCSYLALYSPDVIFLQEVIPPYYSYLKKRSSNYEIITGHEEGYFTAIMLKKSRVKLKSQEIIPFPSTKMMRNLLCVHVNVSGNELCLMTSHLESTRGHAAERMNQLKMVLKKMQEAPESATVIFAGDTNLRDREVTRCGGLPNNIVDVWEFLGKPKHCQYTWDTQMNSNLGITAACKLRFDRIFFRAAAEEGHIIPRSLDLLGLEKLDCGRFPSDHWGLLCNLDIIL
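Incubation: 2 h at 37 °C; Test system: recombinant human TDP2; Quantity: enzyme 120 nM; Read-out basis: percent inhibition; Medium: 50 mM Tris-HCl pH 7.5 with Mg2+, KCl, DTT, BSA; Repeats: single replicate; Compound: 12.8 µM single point, 1% DMSO; Signal: epi absorbance; Reagent: 5 mM T5PNP chromogenic substrate; Benchmarks: no-enzyme high, DMSO-plus-enzyme low.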
The depositor's hits bear a star; / = no result given. The list is not random: actives were taken first. Their share in the collection is about 2.5%.

SMILES | PAD4 inh | PRMT1 FP inh | E coli Lon inh | GSTO1 counter | TDP2 inh
Cc1cc(-n2c(C)cc(C(=O)CSc3ccc4c(c3)OCCO4)c2C)no1 | 3 | 22* | -5 | 2 | -9
COc1ccc(CNC(=S)Nc2ccc(S(N)(=O)=O)cc2)cc1 | 3 | 6 | 13 | 10 | 43*
Clc1ccc(-c2ccc(C=Nc3ccc(N4CCOCC4)cc3)o2)c(Cl)c1 | -3 | -2 | 1 | 26 | 11
Clc1ccc2nc(-c3ccco3)c(Cc3ccccc3)n2c1 | / | 24* | -22 | / | 5
OCCNCc1ccc(OCc2ccc(Cl)cc2Cl)cc1 | -1 | -3 | -7 | 9 | 5
COC(=O)[C@H]1C[C@@]2(N3CCCCC3)c3ccccc3N(S(=O)(=O)c3ccccc3)[C@H]2N1 | / | 0 | / | / | -3
C[C@H]1[C@@H](NCC2CCCCC2)CC[C@@]23CCCN2C(=O)CCC[C@@H]13 | / | -3 | / | / | 4
COCC(=O)NCc1ccc2c(c1)cc(C)n2C | 15* | 6 | 11 | 1 | 2
CCc1c(C)nc2cc(-c3cccc(Br)c3)[nH]n2c1=O | -9 | 4 | -3 | -12 | 5
O=c1cc(/N=C/c2coc3c(ccc4ccccc43)c2=O)[nH]c(=S)[nH]1 | -1 | -1 | 9 | 42* | -7
NC(=S)N/N=C/c1ccc(-c2ccc([N+](=O)[O-])cc2)o1 | -4 | 21* | -21 | 11 | -11
Cc1ccc(C(=O)NCC(=O)OCN2C(=O)c3ccccc3C2=O)cc1C | 0 | -1 | -2 | / | -13
CCOC(=O)/C=C(\C)Sc1cc(O)c2ccccc2c1O | / | 84* | 8 | / | 59*
O=c1cc(CSc2ccc(Cl)cc2)[nH]c2[nH]n(-c3ccccc3)c(=O)c12 | 2 | 24* | 3 | -191 | 5
CCOc1ccc(N=c2scc(-c3ccccc3)n2CCO)cc1 | 2 | 13 | 11 | 10 | 3
COc1ccccc1OC(=O)CCN1c2ccccc2Sc2ccccc21 | -6 | -1 | -8 | 8 | 1
CCCCCN1CCCCC(NC(=O)c2cccc(C(F)(F)F)c2)C1=O (stereo unspecified) | / | -7 | / | / | 16
c1ccc(-c2cnnc(N3CCOCC3)n2)cc1 | -3 | 1 | 0 | -1 | -10
CN(C)C(CNC(=O)c1ccc(S(=O)(=O)Nc2ccccc2)cc1)c1ccco1 (stereo unspecified) | 2 | 0 | -2 | -1 | -4
CCCCn1c(=O)[nH]c(=O)c2c1nc(Cn1ncc(Cl)c(Cl)c1=O)n2CCC | 10 | 0 | -2 | 24 | 20
CCNc1ccccc(C(=O)/C=C/c2ccc3c(c2)OCO3)c1=O | -5 | 26* | -11 | 44* | 5
CCc1nnc(NC(=O)CSc2nc3[nH]c(=O)cc(O)c3s2)s1 | -4 | 7 | -18 | / | -2
C=CCN1[C@@H](C)COc2cc(N3CCCC3)ccc2S1(=O)=O | / | 0 | / | / | -2
O=C(CS(=O)(=O)c1ccccc1)CS(=O)(=O)c1ccccc1 | / | -2 | / | / | 3
CN(C)c1ccc(NC(=O)C2C3C=CC(C3)C2C(=O)O)cc1 (stereo unspecified) | / | 18 | -3 | / | 45*
SMILES | PAD4 inh | PRMT1 FP inh | E coli Lon inh | GSTO1 counter | TDP2 inh
Cc1ccc(CN2CCN(/N=C/c3ccc(O)c(O)c3)CC2)cc1 | 7 | 1 | 5 | 36* | -10
c1coc(-c2nc3c4ccccc4ccn3c2Cc2ccsc2)c1 | / | 32* | / | / | -8
Nc1ncnc2c1ncn2[C@@H]1O[C@H](C(=O)N[C@@H](CCc2ccccc2)C(=O)N2CCN(CC(=O)N3CCCC3)CC2)[C@@H](O)[C@H]1O | / | 3 | / | / | -4
Cc1cc(C)nc(N/N=C/c2cn[nH]c2-c2ccc(F)cc2)n1 | 2 | -6 | 9 | -3 | 1
Cc1cc(C(=O)C(C)Cl)c(C)n1Cc1ccco1 (stereo unspecified) | -7 | 2 | -6 | 81* | 8
N#Cc1c(-c2ccccc2)nc(SCC(=O)Nc2nnc(C(F)(F)F)s2)[nH]c1=O | -5 | 1 | -3 | 67* | 1
Cc1cccc(S(=O)(=O)c2c(N)n(Cc3ccco3)c3nc4ccccc4nc23)c1 | -19 | 14 | -46 | -19 | -10
COc1cc(CNc2ccc(N3CCCC3)cc2)ccc1OCc1ccccc1 | -15 | 5 | 9 | 53* | -5
C=CCOC(=O)c1cc(-c2ccc(/C=C3\C(=O)NC(=O)C(C#N)=C3C)o2)ccc1Cl | / | 25* | -44 | / | -4
COc1ccc(CC(=O)NCc2ccc3c(c2)cc(C)n3C)cc1OC | -7 | 1 | -2 | 10 | 0
COC(=O)[C@]12C[C@H](CC(=O)N3CCN(C(=O)C4CC4)CC3)C(=O)N(Cc3ccccc3)C1=C[C@H](COCc1ccccc1)O[C@@H]2C | / | -6 | / | / | -4
O=C(O)c1cccc(N2C(=O)/C(=C/c3ccc(SCc4ccc(Cl)cc4)o3)SC2=S)c1 | / | 57* | -24 | / | 17
O=C(OCc1cn(Cc2cccc(F)c2)nn1)N1CCOCC1 | / | 0 | / | / | -1
CC1=CC(C)(C)Nc2ccc(OC(=O)CN3C(=O)c4cccc5cccc(c45)C3=O)cc21 | -12 | 11 | 10 | 37* | -2
O=C(CN1C(=O)S/C(=C\c2ccccc2Cl)C1=O)NCCCn1ccnc1 | -5 | 24* | 3 | -9 | -10
Cc1ccc(C)c(NC(=O)Cc2nc(CCl)cs2)c1 | 0 | 3 | 2 | 95* | 3
Nc1nc(SCC(=O)Nc2cccc([N+](=O)[O-])c2)n[nH]1 | -1 | -3 | 4 | / | -4
O=C(CCl)N=c1sccn1Cc1ccccc1Cl | -40 | -1 | 4 | 102* | 1
Nn1c(SCC(=O)NCCC2=CCCCC2)nnc1-c1cccnc1 | / | -3 | -23 | / | 7
COC(=O)[C@]12C[C@H](CC(=O)NCCc3ccccc3OC)C(=O)N(CCC3=CCCCC3)C1=C[C@H](C(C)C)O[C@@H]2C1CC1 | / | -3 | / | / | -2
N#Cc1c(SCC(=O)Nc2cccc(C(F)(F)F)c2)sc2c(O)cc(=O)[nH]c12 | -11 | 21* | -17 | -2 | -1
C(=N\Nc1nc(-c2ccccc2)cs1)/c1ccco1 | 2 | 24* | -5 | 6 | -22
N#CC1=C(N)N2C(=C(C#N)C1c1ccccc1)Sc1ccccc12 (stereo unspecified) | -10 | / | / | -4 | /
O=C(CC1S/C(=N/N=C/c2ccco2)NC1=O)Nc1cccc(Cl)c1Cl (stereo unspecified) | -6 | 22* | -2 | -3 | -2
COCCN=c1scc(-c2ccccc2)n1/N=C/c1c[nH]c2ccccc12 | 0 | 2 | 5 | 1 | -6
COc1ccc(S(=O)(=O)n2nc(OC(C)=O)cc2N(C(C)=O)C(C)=O)cc1 | -6 | -2 | 11 | 8 | 29*
Cc1ccc(CNc2ncnc3ccc(-c4ccc(CO)o4)cc23)o1 | / | 25* | -16 | / | -4
COc1ccc(NC(=O)CN(C)C(=O)/C=C/c2ccc(S(=O)(=O)N3CCCCCC3)cc2)cc1 | 3 | 2 | -3 | -5 | 0
Cc1ccc(NC(=O)c2cc(-c3ccc(C)c(C)c3O)n[nH]2)cc1C | -18 | -3 | 0 | -17 | 8
